Experimental data: article PMC6530469 (Biochemical pharmacology, 2018)
Read-outs that look alike come from different tables or passages of the source.

How the values were obtained:
[1] = molecular target: T1, hA3AR-NanoBit-βarr2 (A3AR-LgBit with SmBit-βarr2) (Homo sapiens, UniProt P0DMS8); assay: cell-based; settings: HEK-293T, read-out: Stable A3AR NanoBit® HEK293T cell line^A / Emax (%)
[2] = molecular target: T1, hA3AR-NanoBit-βarr2 (A3AR-LgBit with SmBit-βarr2); assay: NanoBit βarr2 recruitment, luminescence AUC; type: cell-based
[3] = molecular target: T1, hA3AR-NanoBit-βarr2 (A3AR-LgBit with SmBit-βarr2); assay: cell-based; settings: HEK-293T, read-out: Stable A3AR NanoBit® HEK293T cell line^A / Emax (%); remark: listed apart in the source
[4] = molecular target: T2, human A3AR (hA3AR) (Homo sapiens, UniProt P0DMS8); assay: cell-based; settings: CHO, read-out: Stable A3AR CHO cell line^B / Emax (%)
T2 sequence (P0DMS8 1-318): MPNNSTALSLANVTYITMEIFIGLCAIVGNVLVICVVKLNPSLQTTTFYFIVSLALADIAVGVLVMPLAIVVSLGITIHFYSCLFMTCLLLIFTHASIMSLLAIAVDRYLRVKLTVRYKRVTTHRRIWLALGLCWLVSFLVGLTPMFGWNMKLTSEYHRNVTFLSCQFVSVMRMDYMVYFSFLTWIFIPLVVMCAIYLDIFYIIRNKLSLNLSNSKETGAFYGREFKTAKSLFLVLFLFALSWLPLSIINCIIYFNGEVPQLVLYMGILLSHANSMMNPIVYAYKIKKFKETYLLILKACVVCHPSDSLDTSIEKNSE

[5] = molecular target: T2, human A3AR (hA3AR); assay: […]I-AB-MECA competition, CHO membranes; type: binding
[6] = molecular target: T2, human A3AR (hA3AR); assay: inhibition of forskolin-stimulated cAMP, CHO cells; type: cell-based
[7] = molecular target: T2, human A3AR (hA3AR); assay: inhibition of forskolin-stimulated cAMP, CHO cells; type: cell-based; settings: agonism; 10 µM forskolin, 10 µM rolipram, adenosine deaminase
[8] = molecular target: T1, hA3AR-NanoBit-βarr2 (A3AR-LgBit with SmBit-βarr2); assay: NanoBit βarr2 recruitment, luminescence AUC; type: cell-based; settings: agonism; stable HEK293T cells, room temperature, Opti-MEM I
Method in brief: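 Stable HEK293T line retrovirally co-transduced with A3AR-LgBit and SmBit-βarr2, FACS-sorted on co-expressed EGFP/dNGFR. Cells on PDL-coated plates at 5×10^4/well overnight (37°C, 5% CO2), washed twice, detection reagent added, luminescence equilibrated. Agonist added at final 100 pM–25 µM (≤0.5% DMSO), luminescence followed ≥90 min. DMSO solvent blank (0.001–0.5%) in each run.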

T1 sequence (P32121 whole entry partner, one chain of several): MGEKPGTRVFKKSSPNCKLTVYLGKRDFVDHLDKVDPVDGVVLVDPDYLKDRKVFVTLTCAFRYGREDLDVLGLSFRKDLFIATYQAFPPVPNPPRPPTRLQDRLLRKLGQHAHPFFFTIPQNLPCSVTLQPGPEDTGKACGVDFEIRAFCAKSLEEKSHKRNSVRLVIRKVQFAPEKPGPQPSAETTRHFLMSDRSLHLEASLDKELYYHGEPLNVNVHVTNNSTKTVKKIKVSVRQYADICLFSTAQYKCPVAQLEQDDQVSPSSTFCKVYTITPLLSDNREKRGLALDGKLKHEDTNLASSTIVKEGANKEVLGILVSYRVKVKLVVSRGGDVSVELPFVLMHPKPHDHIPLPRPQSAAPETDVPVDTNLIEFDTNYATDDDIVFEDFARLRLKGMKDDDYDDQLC

Row | SMILES | Emax [1] [%] | EC50 [2] [nM] | Emax [3] [%] | Emax [4] [%] | other results
1 | CNC(=O)[C@@]12C[C@@H]1[C@@H](n1cnc3c(NCc4cccc(Cl)c4)nc(C#Cc4ccc(-c5ccccc5)cc4)nc31)[C@H](O)[C@@H]2O [MRS5679] | 46.8 ± 3.3 | 1200 |  |  | 
2 | C[C@@H](Cc1ccccc1)Nc1ncnc2c1ncn2[C@@H]1O[C@H](CO)[C@@H](O)[C@H]1O [S-PIA] |  |  | 51 ± 1.4 | 97 ± 3 | 
3 | CNC(=O)[C@H]1O[C@@H](n2cnc3c(NCc4cccc(I)c4)ncnc32)[C@H](O)[C@@H]1O [IB-MECA] |  |  | 78.4 ± 2.5 |  | 
4 | CCCNc1nc(C#Cc2ccc(Cl)s2)nc2c1ncn2[C@H]1[C@H](O)[C@H](O)[C@]2(C(=O)NC)C[C@H]12 [MRS7154] | 94.5 ± 4.8 | 21.4 |  |  | 
5 | OC[C@H]1O[C@@H](n2cnc3c(NC4CCCC4)cc(Cl)nc32)[C@H](O)[C@@H]1O [DCCA] | 5.8 ± 0.2 | 1480 |  |  | Ki [5]: 244 ± 37 nM
6 | CNC(=O)[C@@]12C[C@@H]1[C@@H](n1cnc3c(NC)nc(C#Cc4ccccc4Cl)nc31)[C@H](O)[C@@H]2O [MRS5663] | 102 ± 3.6 | 5.62 |  |  | 
7 | O[C@@H]1[C@H](O)[C@@H]2C[C@@H]2[C@H]1n1cnc2c(NCc3cccc(I)c3)nc(Cl)nc21 [MRS5127] |  | 24.5 | 5.2 ± 0.4 |  | EC50 [6]: 12.6 nM
8 | OC[C@H]1O[C@@H](n2cnc3c(NC4CCCC4)ncnc32)[C@H](O)[C@@H]1O [CPA] |  |  | 56.9 ± 3.7 | 97 ± 4 | 
9 | CNC(=O)[C@@]12C[C@@H]1[C@@H](n1cnc3c(NC)nc(C#Cc4ccc(Cl)s4)cc31)[C@H](O)[C@@H]2O [MRS7173] | 78.2 ± 1.8 | 55 |  |  | Ki [5]: 1.56 ± 0.2 nM
10 | OC[C@H]1O[C@@H](n2cnc3c(NC4CCCC4)nc(Cl)nc32)[C@H](O)[C@@H]1O [CCPA] |  |  | 33.5 ± 2.7 | 0 | LogEC50 (NA, not significantly active at 10 μM) [7]: > 10 µM
11 | Nc1nc(Cl)nc2c1ncn2[C@H]1[C@H](O)[C@H](O)[C@]2(CO)C[C@H]12 [MRS1873] |  |  | 13 ± 1.6 | 41 ± 5 | 
12 | CCOC(=O)[C@@]12C[C@@H]1[C@@H](n1ccc3c(NC)nc(C#Cc4ccc(Cl)s4)nc31)[C@H](O)[C@@H]2O [MRS7299] |  |  |  | 1 ± 7 | EC50 [6]: > 10000 nM; LogEC50 (NA, not significantly active at 10 μM) [8]: > 10 µM
13 | CCNC(=O)[C@H]1O[C@@H](n2cnc3c(N)nc(NCCc4ccc(CCC(=O)O)cc4)nc32)[C@H](O)[C@@H]1O [CGS21680] |  |  | 99 ± 5.5 | 98 ± 5 | 
14 | CNC(=O)[C@@]12C[C@@H]1[C@@H](n1cnc3c(NC)nc(C#Cc4ccc(Cl)s4)nc31)[C@H](O)[C@@H]2O [MRS5980] | 95 ± 4 |  |  |  | 
15 | NCCNC(=O)Cc1ccc(NC(=O)Cc2ccc(Nc3ncnc4c3ncn4[C@@H]3O[C@H](CO)[C@@H](O)[C@H]3O)cc2)cc1 [ADAC, N^6-[4-[[[4-[[[(2-aminoethyl)amino]carbonyl]methyl]anilino]-carbonyl]methyl]phenyl]adenosine] |  | 245 | 73.7 ± 3.1 | 103 ± 4 | Ki [5]: 13.3 ± 3 nM
16 | OC[C@H]1O[C@@H](n2cnc3c(NCc4ccccc4)ncnc32)[C@H](O)[C@@H]1O [N^6-benzyl-adenosine] | 34.9 ± 2.3 | 851 |  |  | 
17 | CNC(=O)[C@@]12C[C@@H]1[C@@H](n1cnc3c(NCc4cccc(Cl)c4)nc(C#Cc4ccc(F)c(F)c4)nc31)[C@H](O)[C@@H]2O [MRS5698] |  |  | 83.5 ± 4.6 |  | 
18 | CCNc1cc(C#Cc2ccc(Cl)s2)nc2c1ncn2[C@H]1[C@H](O)[C@H](O)[C@]2(C(=O)NC)C[C@H]12 [MRS7144] |  |  | 74.4 ± 2.3 | 95.5 ± 2.3 | 
19 | CCNC(=O)[C@H]1O[C@@H](n2cnc3c(N)ncnc32)[C@H](O)[C@@H]1O [NECA] |  |  |  | 103 | 
20 | C[C@H](Cc1ccccc1)Nc1ncnc2c1ncn2[C@@H]1O[C@H](CO)[C@@H](O)[C@H]1O [R-PIA] |  |  | 56.6 ± 1.9 | 102 ± 6 | 
21 | CNC(=O)[C@@]12C[C@@H]1[C@@H](n1cnc3cnc(C#Cc4ccc(Cl)s4)nc31)[C@H](O)[C@@H]2O [MRS7220] |  |  | 68.4 ± 5.3 | 97.8 ± 0.1 | 
22 | CCOC(=O)[C@@]12C[C@@H]1[C@@H](n1cnc3c(NC)nc(C#Cc4ccc(Cl)s4)nc31)[C@H](O)[C@@H]2O [MRS7232] | 13.6 ± 1.6 | 50.1 |  |  | Ki [5]: 5.38 ± 0.03 nM
23 | O[C@@H]1[C@H](O)[C@@H]2C[C@@H]2[C@H]1n1cnc2c(NC(C3CC3)C3CC3)nc(Cl)nc21 [MRS5474] |  |  | 9.8 ± 1.2 | 56 ± 4.8 | 
24 | OC[C@H]1O[C@@H](n2cnc3c(Nc4ccccc4)ncnc32)[C@H](O)[C@@H]1O [N^6-phenyl-adenosine] | 75.8 ± 3 | 589 |  |  | Ki [5]: 14.9 ± 3.1 nM
25 | CNC(=O)[C@@]12C[C@@H]1[C@@H](n1cnc3c(NC)nc(C#Cc4ccccc4OC)nc31)[C@H](O)[C@@H]2O [MRS5967] | 92.5 ± 2.4 | 4.68 |  |  | 
26 | CNC(=O)[C@@]12C[C@@H]1[C@@H](n1cnc3c(C)nc(C#Cc4ccc(Cl)s4)nc31)[C@H](O)[C@@H]2O [MRS7195] |  |  | 84.5 ± 6.4 | 107 ± 26 | 
27 | CNC(=O)[C@@]12C[C@@H]1[C@@H](n1cnc3c(NC)nc(C#Cc4cccs4)nc31)[C@H](O)[C@@H]2O [MRS5917] |  |  | 91.6 ± 3.4 | 97.3 ± 2.9 | 
